Bounds are passed on as bounds.

Data set [1] has as its system Mus musculus. The experiment in a line: Percentage inhibition in mouse by using Croton oil-inflamed mouse ear test (topical dosing). Type of data set: functional. Set-up: concentration or dose not given beside the values. The method in brief: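 Male Cox ICR mice (25–35 g), 10 per group. Left ear given 25 μL of 1% compound in ethanol, repeated ~17 h later; 1 h after that, both ears given 25 μL 2% croton oil. After 4 h, 5 mm ear punches weighed. % inhibition = [(C − T1)/C]×100, using left-minus-right weight differences versus vehicle controls.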

For data set [2], the species on record is Mus musculus. The data set can be described thus: Ratio of the number of responders to the number of animals tested; 6/8. In kind it is functional.
A short description of data set [3]: Acute toxicity after intraperitoneal dose at 50 mg/kg in mice. Type of data set: organism-based. Details: dose 50 mg/kg, route intraperitoneal. The conditions noted are these: mouse, in vivo, ip, read-out: Lethality. The method in brief:
(§1)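 Single intraperitoneal dose at the listed mg/kg; acute toxicity scored as % lethality = number of deaths / number of animals dosed, 7–10 animals per group.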

In data set [4] the test system is Mus musculus. The data set can be described thus: Latency time measured by mouse hot plate test after subcutaneous administration at 200 mg/kg. Details: unit: s. Type of data set: functional. Summed up:
(§2)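 Male CF-1 mice, 8 per group, given test agent sc in 0.2 mL ethanol/Tween-80/saline (10/10/80); dose 0.68 mmol (200 mg/kg for capsaicin). Placed on copper surface held at 55 ± 0.5 °C. Paw-response latency (s) reported as group mean ± SD; pretest latency ~5 s.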

Data set [5] concerns Mus musculus. The data set can be described thus: (§3) Acute toxicity after intraperitoneal dose at 200 mg/kg in mice. Type of data set: functional. Summed up: as §1
Data set [6] relates to Rattus norvegicus. The experiment in a line: Percentage analgesia by using rat hot plate test after oral administration at 150 mg/kg. Type of data set: functional. Summed up: (§4)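 Rats fasted 18 h, prescreened on a 55 ± 0.5 °C hot plate (latency <12 s, else lowest <30 s) to set the 0 h value. Groups of 8 dosed orally in sesame oil (1 mL/200 g); latency read at 1.5, 3, 5 h (24 h if persisting). %analgesia = [(LT(t) − LT(0))/(60 − LT(0))]×100, taken at the time of maximal latency.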

Data set [7] can be described thus: Acute toxicity after intraperitoneal dose at 15 mg/kg in mice. Type of data set: organism-based. Set-up: dose 15 mg/kg, route intraperitoneal. Particulars: mouse, in vivo, ip, read-out: Lethality. The method in brief: as §1
The nature of data set [8]: Acute toxicity after intraperitoneal dose at 50 mg/kg. In kind it is organism-based. Details: dose 50 mg/kg, route intraperitoneal. Particulars: mouse, in vivo, ip, read-out: Lethality. Summed up:
as §1

Data set [9] is filed under the species Mus musculus. The data set can be described thus: Ratio of the number of responders to the number of animals tested; 0/8. Type of data set: functional.
The species entered for data set [10] is Mus musculus. The experiment in a line: Ratio of the number of responders to the number of animals tested; 8/8. In kind it is functional.
Data set [11] is described as follows: Acute toxicity after intraperitoneal dose at 8 mg/kg in mice. Details: dose 8 mg/kg, route intraperitoneal. In kind it is organism-based. Particulars: mouse, in vivo, ip, read-out: Lethality. Summed up:
as §1

Data set [12] relates to Rattus norvegicus. The data set can be described thus: Percentage analgesia by rat hot plate test after oral administration at 300 mg/kg. In kind it is functional. The method in brief:
as §4

The species entered for data set [13] is Mus musculus. The experiment in a line: Ratio of the number of responders to the number of animals tested; 6/7. In kind it is functional. Summed up: (§5)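 Male CF-1 mice, 8 per group, dosed sc in 0.2 mL ethanol/Tween-80/saline (10/10/80). Latency read on a copper hot plate held at 55 ± 0.5 °C, with a pretest latency of about 5 s; reported as mean latency (s) ± SD. A responder is an animal whose latency exceeds the vehicle-control mean plus 2 SD; response = responders/animals tested.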

Data set [14] has as its system Mus musculus. The data set can be described thus: Latency time measured by mouse hot plate test after subcutaneous administration at 40 mg/kg. Type of data set: functional. The method in brief: as §5
The species entered for data set [15] is Mus musculus. The experiment in a line: Ratio of the number of responders to the number of animals tested; 5/5. In kind it is functional.
The nature of data set [16]: Acute toxicity after intraperitoneal dose at 33 mg/kg in mice. Details: dose 33 mg/kg, route intraperitoneal. Particulars: mouse, in vivo, ip, read-out: Lethality. In kind it is organism-based. Summed up:
as §1

Data set [17] is described as follows: as §3. In kind it is organism-based. Details: dose 200 mg/kg, route intraperitoneal. Particulars: mouse, in vivo, ip, read-out: Lethality. The method in brief:
as §1

Data set [18] is filed under the species Mus musculus. The experiment in a line: Ratio of the number of responders to the number of animals tested; 7/8. Type of data set: functional.
The nature of data set [19]: Acute toxicity after intraperitoneal dose at 400 mg/kg in mice. Type of data set: organism-based. Details: dose 400 mg/kg, route intraperitoneal. The conditions noted are these: mouse, in vivo, ip, read-out: Lethality. Summed up:
as §1

Data set [20] concerns Mus musculus. The experiment in a line: Latency time measured by mouse hot plate test after subcutaneous administration at 200 mg/kg in experiment 1. Type of data set: functional. The method in brief: as §2
The subject of data set [21] is Mus musculus. The data set can be described thus: Latency time measured by mouse hot plate test after subcutaneous administration at 200 mg/kg in experiment 3. Type of data set: functional. Summed up: as §2
Data set [22] has as its system Mus musculus. The experiment in a line: Latency time measured by mouse hot plate test after subcutaneous at 200 mg/kg in experiment 2. Type of data set: functional. The method in brief: as §2
Data set [23] is described as follows: Acute toxicity after intraperitoneal dose at 4 mg/kg in mice. The conditions noted are these: mouse, in vivo, ip, read-out: Lethality. Details: dose 4 mg/kg, route intraperitoneal. In kind it is organism-based. Summed up: as §1
Data set [24] concerns Rattus norvegicus. The experiment in a line: Percentage analgesia by using rat hot plate test after oral administration at 300 mg/kg. Type of data set: functional. Summed up:
as §4

Data set [25] is described as follows: Acute toxicity after intraperitoneal dose at 100 mg/kg in mice. In kind it is organism-based. Set-up: dose 100 mg/kg, route intraperitoneal. The conditions noted are these: mouse, in vivo, ip, read-out: Lethality. Summed up: as §1
The species named for data set [26] is Mus musculus. The data set can be described thus: Ratio of the number of responders to the number of animals tested; 5/8. Type of data set: functional.

For the molecule `CCCCCCC(=O)NCc1ccc(O)c(OC)c1`, the Inhibition with Mus musculus [1] is 33.7%. The Response in the data set filed under Mus musculus [2] was found to be 6. Further, the mortality in data set [3] worked out at 85%. Moreover, the Latency in the data set with Mus musculus [4] came out at 29.8.

In the data set on Mus musculus [1], `CCCCCCCC[C@H]1O[C@@H]1CCCCCCCC(=O)NCc1ccc(O)c(OC)c1` displayed an Inhibition of 26%. Besides, the Lethality with Mus musculus [5] is on record as 60%. For the same molecule, the Latency with Mus musculus [4] is recorded as 10.7.

In the data set with Rattus norvegicus [6], `CCCCCC/C=C\CCCCCCCCCCNC(=O)Cc1ccc(O)c(OC)c1` had an Analgesia of 62%.

`CCCCCCCCCCCC(=O)NCc1ccc(O)c(OC)c1` showed an Inhibition in the data set with Mus musculus [1] of 48.1%. Besides, the values for the mortality in [7] and in data set [8] were 25% and 100%, respectively. For the same molecule, the Response in the data set listed under Mus musculus [9] is listed as 0. In the data set on Mus musculus [4], this molecule came in with a Latency of 9.9.

In the data set with Mus musculus [1], `CCCCCCCCC(=O)NCc1ccc(O)c(OC)c1` [NONIVAMIDE] gave an Inhibition of 72.3%. In addition, in the data set filed under Mus musculus [10], the Response is recorded as 8. Also, the mortality in data set [11] is 50%. This molecule came in with an Analgesia with Rattus norvegicus [12] of 17%. In the data set with Mus musculus [4], the Latency is recorded as more than 31.2.

For `COc1cc(CNC(=O)CCCC/C=C\C(C)C)ccc1O` [ZUCAPSAICIN], the Inhibition in the data set on Mus musculus [1] came out at 79.5%. Further, in the data set listed under Mus musculus [13], the Response is reported as 6. This molecule also registered a Latency in the data set with Mus musculus [14] of more than 39.9. In the data set on Rattus norvegicus [12], this molecule registered an Analgesia of 0%.

As for `CCCCCCCCCC(=O)NCc1ccc(O)c(OC)c1`, in the data set on Mus musculus [1], the Inhibition is listed as 71.4%. Moreover, in [3], the mortality stood at 80%. In the data set listed under Mus musculus [15], the Response is on record as 5. For the same molecule, the Latency in the data set with Mus musculus [4] was more than 43.

On to `C=CCCCCCCCCC(=O)NCc1ccc(O)c(OC)c1`, for which the Inhibition with Mus musculus [1] was determined as 65.7%. For the same molecule, the mortality in data set [16] stood at 50%. The Analgesia with Rattus norvegicus [12] turned out to be 8%. Besides, the Latency with Mus musculus [4] is reported as 55.5.

`CCCC/C=C/C/C=C\CCCCCCCCC(=O)NCc1ccc(O)c(OC)c1.CCCCC/C=C/C=C\CCCCCCCCC(=O)NCc1ccc(O)c(OC)c1` showed an Inhibition in the data set on Mus musculus [1] of 66.8%. In addition, the Response in the data set filed under Mus musculus [2] was found to be 6. Further, in [17], the mortality is 0%. The Analgesia in the data set with Rattus norvegicus [12] is 34%. The molecule also had a Latency with Mus musculus [4] of more than 36.6.

Turning to `CCCCCCC/C=C\CCCCCCCCC(=O)NCc1ccc(O)c(OC)c1`, the Inhibition with Mus musculus [1] is 81.7%. In the data set listed under Mus musculus [18], the Response is reported as 7. Besides, the mortality in data set [19] came to 30%. In the data set with Rattus norvegicus [12], the Analgesia is on record as 69%. For the same molecule, the Latency in the data set with Mus musculus [4] is reported as more than 38.5.

`CCCCCCCCNC(=O)Cc1ccc(O)c(OC)c1`: the Inhibition in the data set on Mus musculus [1] is given as 89.1%. The Latency in the data set on Mus musculus [20] is 58.7; in the data set on Mus musculus [21], 32.3; in the data set with Mus musculus [22], more than 60. For the same molecule, in [23], the mortality was determined as 50%. In the data set with Rattus norvegicus [24], this molecule displayed an Analgesia of 7%.

As for `CCCCC/C=C\CCCCCCCCCCC(=O)NCc1ccc(O)c(OC)c1`, the Inhibition in the data set on Mus musculus [1] amounted to 60%. In addition, the Response in the data set listed under Mus musculus [10] is 8. For the same molecule, in data set [17], the mortality was 30%. The Latency with Mus musculus [4] was more than 39.9.

Turning to `C=CCCCCCCCCNC(=O)Cc1ccc(O)c(OC)c1`, the Inhibition in the data set with Mus musculus [1] turned out to be 98.9%. In [25], the mortality came to 90%. Moreover, the Response in the data set listed under Mus musculus [26] amounted to 5. Moreover, in the data set on Rattus norvegicus [12], the Analgesia is 29%. Also, the Latency in the data set with Mus musculus [4] is listed as 32.4.

For the origin of these results see ChEMBL document CHEMBL1127051, “Vanilloids. 1. Analogs of capsaicin with antinociceptive and antiinflammatory activity” (J Med Chem, 1993).
